In ChEMBL document CHEMBL3784931, “Synthesis and evaluation of novel angiotensin II receptor 1 antagonists as anti-hypertension drugs” (Bioorg Med Chem, 2016):

Legend:
[1] = Terminal half life in Wistar rat lung at 10 mg/kg, po after 0.5 to 72 hrs by HPLC analysis; type: ADME, organism-based; settings: read-out: beta t1/2 (converted)
In short: (§1)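 Wistar rats were dosed orally and killed by abdominal aorta transection at 0.5, 1, 2, 4, 6, 8, 12, 24, 48 and 72 h. Organs were excised at once, minced and homogenized at 4 °C in normal saline to a 25% (w/v) homogenate. After spinning at 3000 × g, 4 °C, 10 min, supernatants were analysed by HPLC. Values are mean ± SEM, n = 5 per point.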

Rattus norvegicus = test: Antihypertensive activity in spontaneous hypertensive rat model assessed as mean blood pressure at 15 mg/kg, po administered for 2 hrs; type: functional
In short: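 Male SHRs were randomized, n = 6 per group. Compound was suspended in DMSO/oleic acid (1:4) and given by oral gavage; vehicle controls got the same volume of solvent. SBP and DBP were recorded in conscious animals by noninvasive tail-artery manometry. MBP = (SBP − DBP)/3 + DBP. Data are mean ± SEM, with p < 0.05 taken as significant.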

[2] = Elimination rate constant in Wistar rat brain at 10 mg/kg, po after 0.5 to 72 hrs by HPLC analysis; type: ADME, organism-based; in short: as §1
[3] = Acute toxicity in ICR mouse assessed as mortality at 5056.79 mg/kg, ig administered daily for 2 weeks measured during compound dosing; type: organism-based; settings: in vivo, po
In short: (§2)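 ICR mice, sixty in total, half male and half female, 20 ± 2 g. Intragastric dosing at 1200, 1600, 2133.3, 2844.40, 5056.79 or 6742.38 mg/kg. Animals watched daily over two weeks for survival and physiological abnormalities or untoward reactions. Percent mortality recorded per dose group.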

[4] = Tmax in Wistar rat liver at 10 mg/kg, po after 0.5 to 72 hrs by HPLC analysis; type: ADME, organism-based; in short: as §1
[5] = Cmax in Wistar rat liver at 10 mg/kg, po after 0.5 to 72 hrs by HPLC analysis; type: ADME, organism-based; set-up: dose 10 mg/kg, route oral; in short: as §1
Heart = test: AUC (0 to 72 hrs) in Wistar rat heart at 10 mg/kg, po by HPLC analysis; type: ADME, organism-based; set-up: time < 72 hr, dose 10 mg/kg, route oral; settings: in vivo; in short: as §1
Kidney = test: AUC (0 to 72 hrs) in Wistar rat kidney at 10 mg/kg, po by HPLC analysis; type: ADME, organism-based; set-up: dose 10 mg/kg, time < 72 hr, route oral; settings: in vivo; in short: as §1
Brain = test: AUC (0 to 72 hrs) in Wistar rat brain at 10 mg/kg, po by HPLC analysis; type: ADME, organism-based; set-up: dose 10 mg/kg, time < 72 hr, route oral; settings: in vivo; in short: as §1
Liver = test: AUC (0 to 72 hrs) in Wistar rat liver at 10 mg/kg, po by HPLC analysis; type: ADME, organism-based; set-up: time < 72 hr, dose 10 mg/kg, route oral; settings: in vivo; in short: as §1
[6] = Acute toxicity in ICR mouse assessed as mortality administered intragastrically daily for 2 weeks measured during compound dosing; type: organism-based; settings: in vivo, po
In short: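 Sixty normal ICR mice (half male, half female, 20 ± 2 g) given intragastric doses of 1200, 1600, 2133.3, 2844.40, 5056.79 and 6742.38 mg/kg. Survival checked daily for two weeks.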

[7] = Elimination rate constant in Wistar rat lung at 10 mg/kg, po after 0.5 to 72 hrs by HPLC analysis; type: ADME, organism-based; in short: as §1
[8] = Tmax in Wistar rat spleen at 10 mg/kg, po after 0.5 to 72 hrs by HPLC analysis; type: ADME, organism-based; in short: as §1
[9] = Tmax in Wistar rat lung at 10 mg/kg, po after 0.5 to 72 hrs by HPLC analysis; type: ADME, organism-based; in short: as §1
[10] = Tmax in Wistar rat kidney at 10 mg/kg, po after 0.5 to 72 hrs by HPLC analysis; type: ADME, organism-based; in short: as §1
Mus musculus [11] = test: Acute toxicity in ICR mouse assessed as skin changes at 1200 mg/kg, ig administered daily for 2 weeks measured during compound dosing; type: organism-based; settings: in vivo, po, 336 h; in short: as §2
Mus musculus [12] = test: Acute toxicity in ICR mouse assessed as mobility at 1200 mg/kg, ig administered daily for 2 weeks measured during compound dosing; type: organism-based; settings: in vivo, po, 336 h; in short: as §2
[13] = Terminal half life in Wistar rat stomach at 10 mg/kg, po after 0.5 to 72 hrs by HPLC analysis; type: ADME, organism-based; settings: read-out: beta t1/2 (converted); in short: as §1
[14] = Cmax in Wistar rat spleen at 10 mg/kg, po after 0.5 to 72 hrs by HPLC analysis; type: ADME, organism-based; set-up: dose 10 mg/kg, route oral; in short: as §1
[15] = Acute toxicity in ICR mouse assessed as mortality at 6742.38 mg/kg, ig administered daily for 2 weeks measured during compound dosing; type: organism-based; settings: in vivo, po; in short: as §2
[16] = Acute toxicity in ICR mouse assessed as mortality at 1600 mg/kg, ig administered daily for 2 weeks measured during compound dosing; type: organism-based; settings: in vivo, po; in short: as §2
Lung = test: AUC (0 to 72 hrs) in Wistar rat lung at 10 mg/kg, po by HPLC analysis; type: ADME, organism-based; set-up: dose 10 mg/kg, time < 72 hr, route oral; settings: in vivo; in short: as §1
Spleen = test: AUC (0 to 72 hrs) in Wistar rat spleen at 10 mg/kg, po by HPLC analysis; type: ADME, organism-based; set-up: time < 72 hr, dose 10 mg/kg, route oral; settings: in vivo; in short: as §1
[17] = Elimination rate constant in Wistar rat heart at 10 mg/kg, po after 0.5 to 72 hrs by HPLC analysis; type: ADME, organism-based; in short: as §1
[18] = target: T1, Type-1 angiotensin II receptor A (Rattus norvegicus, UniProt P25095); test: Displacement of [125I]-Ang II from Angiotensin 2 type-1A receptor in rat vascular smooth muscle cells after 150 mins by gamma counting method
T1 sequence (P25095 whole entry): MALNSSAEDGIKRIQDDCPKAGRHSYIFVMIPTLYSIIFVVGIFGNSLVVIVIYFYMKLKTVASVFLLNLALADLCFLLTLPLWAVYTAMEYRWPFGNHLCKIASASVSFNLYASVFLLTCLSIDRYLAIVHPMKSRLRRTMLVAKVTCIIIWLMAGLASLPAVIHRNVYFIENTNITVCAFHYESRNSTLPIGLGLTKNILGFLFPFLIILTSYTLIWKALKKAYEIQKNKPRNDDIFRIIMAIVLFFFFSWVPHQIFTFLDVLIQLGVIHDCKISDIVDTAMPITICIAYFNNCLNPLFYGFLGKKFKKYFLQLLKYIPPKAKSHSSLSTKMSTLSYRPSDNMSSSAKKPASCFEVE
In short: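 Rat vascular smooth muscle cells (passages 3–6) were seeded at 10⁶ cells/well and grown at 37 °C in 5% CO₂. Nonspecific binding was taken with 1 µM Ang II. Cells were washed three times, lysed 10 min in 0.1 M NaOH, and bound radioactivity was gamma counted.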

[19] = Cmax in Wistar rat lung at 10 mg/kg, po after 0.5 to 72 hrs by HPLC analysis; type: ADME, organism-based; set-up: dose 10 mg/kg, route oral; in short: as §1
Mus musculus [20] = test: Acute toxicity in ICR mouse assessed as aggressiveness at 1200 mg/kg, ig administered daily for 2 weeks measured during compound dosing; type: organism-based; settings: in vivo, po, 336 h; in short: as §2
[21] = Elimination rate constant in Wistar rat liver at 10 mg/kg, po after 0.5 to 72 hrs by HPLC analysis; type: ADME, organism-based; in short: as §1
[22] = Elimination rate constant in Wistar rat kidney at 10 mg/kg, po after 0.5 to 72 hrs by HPLC analysis; type: ADME, organism-based; in short: as §1
[23] = Cmax in Wistar rat heart at 10 mg/kg, po after 0.5 to 72 hrs by HPLC analysis; type: ADME, organism-based; set-up: dose 10 mg/kg, route oral; in short: as §1

CCCCc1nc(Cl)c(C(=O)O)n1Cc1ccc(-c2ccccc2-c2noc(=O)[nH]2)cc1
half-life [1]: 12.4 h
Activity (Rattus norvegicus): 62 mmHg
k el [2]: 1.14e-05 s⁻¹
mortality at 336 h [3]: 90%
Tmax [4]: 0.5 h
Cmax [5]: 9.56 ng/g
AUC (Heart): 200.41 ng·h/g
AUC (Kidney): 202.97 ng·h/g
AUC (Brain): 123.07 ng·h/g
AUC (Liver): 260.05 ng·h/g
LD50 at 336 h [6]: 2970 mg/kg
k el [7]: 1.64e-05 s⁻¹
Tmax [8]: 4 h
Tmax [9]: 1 h
Tmax [10]: 0.5 h
Activity (Mus musculus [11]): Non-toxic
Activity (Mus musculus [12]): Non-toxic
half-life [13]: 15.1 h
Cmax [14]: 8.84 ng/g
mortality at 336 h [15]: 100%
mortality at 336 h [16]: 10%
AUC (Lung): 213.96 ng·h/g
AUC (Spleen): 275.21 ng·h/g
k el [17]: 2.11e-05 s⁻¹
IC50 [18]: 3.16 nM
Ki [18]: 2.29 nM
Cmax [19]: 9.16 ng/g
Activity (Mus musculus [20]): Non-toxic
k el [21]: 1.94e-05 s⁻¹
k el [22]: 1.11e-05 s⁻¹
Cmax [23]: 8.87 ng/g
